According to ChEMBL document CHEMBL4680084, “New β-Lactam Derivatives Modulate Cell Adhesion and Signaling Mediated by RGD-Binding and Leukocyte Integrins” (J Med Chem, 2016):
pEC50, pIC50: −log10 of the molar value. Active and inactive are the calls of the source. The calls are words filed in the database; no cut-off is given here.

Legend:
MCF7 = assay: Toxicity in human MCF7 cells assessed as induction of cell necrosis and/or apoptosis incubated for 3 hrs by annexin V-PE and 7-AAD staining based by flow cytometry; settings: mcf7, 3 h
Method in brief: (§1)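 After 3 h incubation, cells resuspended in complete medium and stained with annexin V-PE/7-AAD reagent for 20 min at room temperature in the dark. Flow cytometry sorted cells into viable, early apoptotic and late apoptotic/necrotic populations.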

[1] = biological target: T1, Integrin alpha-IIb/beta-3 (Homo sapiens, UniProt P05106+P08514); assay: Antagonist activity at alpha2bbeta3 in human HEL cells assessed as reduction in cell adhesion to fibrinogen pre-incubated for 30 mins before fibrinogen and further incubated for 1 hr by nitrophenyl-N-acetyl-beta-D-glucosaminide substrate based chromogenic assay
Method in brief: (§2)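 Compound or methanol vehicle pre-incubated with cells for 30 min at room temperature. Cells then plated on wells coated overnight at 4 °C with fibronectin 10 µg/mL (SK-MEL-24, K562, HT-29) or fibrinogen 10 µg/mL (MCF7, HEL). Seeding was 50,000 cells/well, or 100000 for HEL. Adhesion ran 1 h at room temperature. Wells washed with 1% BSA/PBS. Quadruplicate, at least three repeats.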

[2] = biological target: Integrin alpha-L/beta-2 (LFA-1) (Homo sapiens, UniProt P05107+P20701); assay: Antagonist activity at alphaLbeta2 in human Jurkat E6.1 cells assessed as reduction in cell adhesion to ICAM1 pre-incubated for 30 mins before ICAM1 and further incubated for 30 mins by […]; format: cell-based
Method in brief: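 Jurkat E6.1 cells labelled with CellTracker green CMFDA (12.5 µM, 30 min, 37 °C), washed, then pre-incubated 30 min at 37 °C with compound or methanol. Plated at 500,000/well on VCAM-1 (α4β1) or ICAM-1 (αLβ2) coated wells (5 µg/mL) for 30 min at 37 °C. Cells lysed in 0.5% Triton X-100; fluorescence read Ex485/Em535. Quadruplicate, at least three repeats.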

Integrin alpha-4/beta-1 = Integrin alpha-4/beta-1 (Homo sapiens, UniProt P05556+P13612); assay: Antagonist activity at alpha4beta1 in human Jurkat E6.1 cells assessed as reduction in cell adhesion to VCAM1 pre-incubated for 30 mins before VCAM1 and further incubated for 30 mins by […]; format: cell-based
Integrin alpha-5/beta-1 [3] = biological target: T2, Integrin alpha-5/beta-1 (Homo sapiens, UniProt P05556+P08648); assay: Agonist activity at alpha5beta1 in human K562 cells assessed as assessed as increase in ERK1/2 phosphorylation at 1 to 100 nM by Western blot analysis; format: cell-based; settings: filed as agonist, dose 1-100 nM
Integrin alpha-V/beta-6 [4] = biological target: T3, Integrin alpha-V/beta-6 (Homo sapiens, UniProt P06756+P18564); assay: Agonist activity at alphaVbeta6 in human HT-29 cells assessed as increase in cell adhesion to fibronectin pre-incubated for 30 mins before fibronectin and further incubated for 1 hr by nitrophenyl-N-acetyl-beta-D-glucosaminide substrate based chromogenic assay
Method in brief: as §2, with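 “BSA/PBS. Adherent cells read by hexosaminidase substrate, absorbance 405 nm.” for “BSA/PBS.”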

Integrin alpha-V/beta-6 [5] = biological target: T3, Integrin alpha-V/beta-6; assay: Antagonist activity at alphaVbeta6 in human HT-29 cells assessed as reduction in cell adhesion to fibronectin pre-incubated for 30 mins before fibronectin and further incubated for 1 hr by nitrophenyl-N-acetyl-beta-D-glucosaminide substrate based chromogenic assay; method in brief: as §2
Integrin alpha-5/beta-1 [6] = biological target: T2, Integrin alpha-5/beta-1; assay: Agonist activity at alpha5beta1 in human K562 cells assessed as increase in cell adhesion to fibronectin pre-incubated for 30 mins and further incubated for 1 hr by nitrophenyl-N-acetyl-beta-D-glucosaminide substrate based chromogenic assay; settings: filed as agonist, time 90.0 min
Method in brief: as §2, with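 “BSA/PBS. Adherent cells read by hexosaminidase substrate, absorbance 405 nm.” for “BSA/PBS.”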

Integrin alpha-5/beta-1 [7] = biological target: T2, Integrin alpha-5/beta-1; assay: Inhibition of fibronectin binding to alpha5beta1 isolated from human K562 cells incubated for 1 hr by […] competitive solid-phase binding assay; format: tissue-based
Method in brief: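 Plates coated overnight at 4 °C in carbonate buffer pH 9.6 with fibronectin 0.5 µg/mL (αvβ3, αvβ6, α5β1), fibrinogen 10 µg/mL (αIIbβ3, αvβ5) or ICAM-1 (αLβ2). Blocked 1 h in buffer containing Ca/Mg/Mn 1 mM each and 1% BSA. Purified integrin (3–10 µg/mL) incubated with compound (10⁻⁴–10⁻¹⁰ M) 1 h at room temperature. Bound integrin detected with primary antibody then AlexaFluor488 secondary, Ex485/Em535. Duplicate, at least three repeats.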

Integrin alpha-V/beta-5 [8] = biological target: T4, Integrin alpha-V/beta-5 (Homo sapiens, UniProt P06756+P18084); assay: Antagonist activity at alphaVbeta5 in human MCF7 cells assessed as reduction in cell adhesion to fibrinogen pre-incubated for 30 mins before fibrinogen and further incubated for 1 hr by nitrophenyl-N-acetyl-beta-D-glucosaminide substrate based chromogenic assay; method in brief: as §2
Integrin alpha-V/beta-5 [9] = biological target: T4, Integrin alpha-V/beta-5; assay: Inhibition of fibrinogen binding to alphaVbeta5 isolated form human mCf7 cells incubated for 1 hr by […] competitive solid-phase binding assay
Integrin alpha-5/beta-1 [10] = biological target: T2, Integrin alpha-5/beta-1; assay: Agonist activity at alpha5beta1 in human K562 cells assessed as increase in cell adhesion to fibronectin pre-incubated for 30 mins before fibronectin and further incubated for 1 hr by nitrophenyl-N-acetyl-beta-D-glucosaminide substrate based chromogenic assay
Method in brief: as §2, with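 “BSA/PBS. Adherent cells read by hexosaminidase substrate, absorbance 405 nm.” for “BSA/PBS.”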

Integrin alpha-V/beta-6 [11] = biological target: T3, Integrin alpha-V/beta-6; assay: Inhibition of fibronectin binding to alphaVbeta6 isolated form human HT-29 cells incubated for 1 hr by […] competitive solid-phase binding assay; format: tissue-based
HEL = assay: Toxicity in human HEL cells assessed as induction of cell necrosis and/or apoptosis incubated for 3 hrs by annexin V-PE and 7-AAD staining based by flow cytometry; method in brief: as §1
[12] = biological target: T1, Integrin alpha-IIb/beta-3; assay: Agonist activity at alpha2bbeta3 in human HEL cells assessed as increase in cell adhesion to fibrinogen pre-incubated for 30 mins before fibrinogen and further incubated for 1 hr by nitrophenyl-N-acetyl-beta-D-glucosaminide substrate based chromogenic assay; method in brief: as §2
[13] = biological target: T1, Integrin alpha-IIb/beta-3; assay: Agonist activity at alpha2bbeta3 in human K562 cells assessed as increase in cell adhesion to fibrinogen pre-incubated for 30 mins and further incubated for 1 hr in presence of alpha2bbeta3 antagonist Tirofiban by nitrophenyl-N-acetyl-beta-D-glucosaminide substrate based chromogenic assay; settings: time 90.0 min
Integrin alpha-V/beta-3 = Integrin alpha-V/beta-3 (Homo sapiens, UniProt P05106+P06756); assay: Inhibition of fibronectin binding to human recombinant alphaVbeta3 expressed in HEK293 cells incubated for 1 hr by […] competitive solid-phase binding assay; format: cell-based
HT-29 = assay: Toxicity in human HT-29 cells assessed as induction of cell necrosis and/or apoptosis incubated for 3 hrs by annexin V-PE and 7-AAD staining based by flow cytometry; settings: ht-29, 3 h; method in brief: as §1
SK-MEL-24 = assay: Toxicity in human SK-MEL-24 cells assessed as induction of cell necrosis and/or apoptosis incubated for 3 hrs by annexin V-PE and 7-AAD staining based by flow cytometry; settings: sk-mel-24, 3 h; method in brief: as §1
Integrin alpha-V/beta-5 [14] = biological target: T4, Integrin alpha-V/beta-5; assay: Agonist activity at alphaVbeta5 in human MCF7 cells assessed as increase in cell adhesion to fibrinogen pre-incubated for 30 mins before fibrinogen and further incubated for 1 hr by nitrophenyl-N-acetyl-beta-D-glucosaminide substrate based chromogenic assay
Method in brief: as §2, with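 “BSA/PBS. Adherent cells read by hexosaminidase substrate, absorbance 405 nm.” for “BSA/PBS.”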

| SMILES | Activity (MCF7) | pIC50 [1] | pIC50 [2] | pIC50 (Integrin alpha-4/beta-1) | Activity (Integrin alpha-5/beta-1 [3]) | pEC50 (Integrin alpha-V/beta-6 [4]) | pIC50 (Integrin alpha-V/beta-6 [5]) | Activity (Integrin alpha-5/beta-1 [6]) | pIC50 (Integrin alpha-5/beta-1 [7]) | pIC50 (Integrin alpha-V/beta-5 [8]) | pIC50 (Integrin alpha-V/beta-5 [9]) | pEC50 (Integrin alpha-5/beta-1 [10]) | pIC50 (Integrin alpha-V/beta-6 [11]) | Activity (HEL) | pEC50 [12] | pIC50 (Integrin alpha-V/beta-3) | Activity (HT-29) | Activity (SK-MEL-24) | pEC50 (Integrin alpha-V/beta-5 [14]) | Activity ([13]; filed as agonist) | further results |
| --- | --- | --- | --- | --- | --- | --- | --- | --- | --- | --- | --- | --- | --- | --- | --- | --- | --- | --- | --- | --- | --- |
| NCc1ccc(NC(=O)N2C(=O)CC2CC(=O)NCCC(=O)O)cc1.O=C(O)C(F)(F)F (stereo not given) | Non-Toxic | 5.81 | < 5.30 | < 5.30 | Dose-dependent effect | < 5.30 | < 5.30 | Dose-dependent effect | 8.26 | < 5.30 | < 6.00 | 8.17 | < 6.00 | Non-Toxic | 5.81 | < 6.00 | Non-Toxic | Non-Toxic | < 5.30 | – | Activity [13]: inactive |
| Cc1ccccc1NC(=O)N1C(=O)CC1CC(=O)NCC(=O)O (stereo not given) | Non-Toxic | < 5.30 | < 5.30 | < 5.30 | Dose-dependent effect | < 5.30 | < 5.30 | Dose-dependent effect | 7.28 | < 5.30 | < 6.00 | 8.00 | < 6.00 | Non-Toxic | < 5.30 | < 6.00 | Non-Toxic | Non-Toxic | < 5.30 | Active | – |
| Nc1ccc(CNC(=O)N2C(=O)CC2CC(=O)O)cc1.O=C(O)C(F)(F)F (stereo not given) | Non-Toxic | < 5.30 | 9.41 | 6.24 | Active | < 5.30 | < 5.30 | Dose-dependent effect | 8.01 | < 5.30 | < 6.00 | 7.35 | < 6.00 | Non-Toxic | < 5.30 | 8.00 | Non-Toxic | Non-Toxic | < 5.30 | Active | – |
